This note sets out measurements from ChEMBL document CHEMBL1153564 (Antimicrob Agents Chemother, 2008).

The subject of the experiment is Candida albicans. Nature of the experiment: Antifungal activity against Candida albicans 98-210 infected in neutropenic ICR/Swiss mouse candidiasis model assessed as dose required for 1-log10 reduction in […] per kidney administered intraperitoneally every 24 hrs up to 4 days measured per 24 hrs. It is filed as functional. Summed up: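 Neutropenic mice (cyclophosphamide sc on days −4, −1 and +2) were infected iv 2 h before therapy. Five total doses from 0.078 to 20 mg/kg/24 h were given ip q24h for 4 days, three mice per regimen. Kidney CFU were measured at the end of therapy. Static and 1-log-kill doses were derived from a Hill sigmoid dose-effect fit.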

Starred links: 1 amine or outer side, 2 acyl side, 3 side chain; linkers in the order of their positions; H or OH if unused. Positions of bridges follow the written chain, without caps; N, C: chain ends. Non-standard residues stand in square brackets, D forms with d. Residues, ends and D or L forms follow the SMILES beside them. *: point of attachment. pTerphenylCO(4''-OnC5H11) = CCCCCOc1ccc(-c2ccc(-c3ccc(C(=O)*)cc3)cc2)cc1; Orn(4R-OH,5R-OH) = O=C([C@H](C[C@@H](O)[C@@H](O)N[*:3])N[*:1])[*:2]; hTyr(3S-OH,4S-OH) = N[C@H](C(=O)O)[C@H](O)[C@@H](O)c1ccc(O)cc1; Pro(3S-OH,4S-Me) = C[C@H]1CN[C@H](C(=O)O)[C@H]1O; Hyp = O=C(O)[C@@H]1C[C@@H](O)CN1

Turning to `CCCCCOc1ccc(-c2ccc(-c3ccc(C(=O)N[C@H]4C[C@@H](O)[C@@H](O)NC(=O)[C@@H]5[C@@H](O)[C@@H](C)CN5C(=O)[C@H]([C@@H](C)O)NC(=O)[C@H]([C@H](O)[C@@H](O)c5ccc(O)cc5)NC(=O)[C@@H]5C[C@@H](O)CN5C(=O)[C@H]([C@@H](C)O)NC4=O)cc3)cc2)cc1` [ANIDULAFUNGIN] ({pTerphenylCO(4''-OnC5H11)}-[Orn(4R-OH,5R-OH)]T[Hyp][hTyr(3S-OH,4S-OH)]T[Pro(3S-OH,4S-Me)]; lactam 1-C), the Activity worked out at 13 mg/kg.
